Like-named read-outs stand apart in the source and are kept apart here.
Assays:
[1] = male rats, ref Waidyanatha et al., cited from earlier work
[2] = Stability in dosed-feed formulations; type: physicochemical; conditions: up to 42 d, RE ≤ ± 10% of day 0 value
[3] = type: in vivo, rat; conditions: male rats; for group mean daily body weight gain: 7 d; for average daily feed consumption: 7 d exposure; for survival: all exposure groups, 7 d via feed
[4] = type: in vivo, rat; conditions: male rats, dose-normalized
Method in brief: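 Male rats (272–308 g, 8–9 weeks), singly caged, received dosed feed ad libitum at 338, 1125 or 3750 ppm for 7 days. Control feed followed, with plasma sampled up to 24 h. Free and deconjugated total test compound were measured by LC-MS/MS. Cmax and AUC came from an extravascular model and were normalized to the daily dose (food consumption, concentration, body weight). Gavage values were taken from earlier single-dose work.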

[5] = in vivo; conditions: male, B6C3F1/N, mouse; for half-life: Free Elimination half-life
[6] = in vivo; conditions: male; for half-life: po, Free Elimination half-life
[7] = type: in vivo, mouse; conditions: male mice; for group mean daily body weight gain: 7 d; for average daily feed consumption: 7 d exposure; for survival: all exposure groups, 7 d via feed
[8] = gavage 34 mg/kg vs feed 23.4 mg/kg
[9] = gavage 110 mg/kg vs feed 70.5 mg/kg
[10] = gavage 340 mg/kg vs feed 193 mg/kg
[11] = Hsd:Sprague Dawley SD (rat), B6C3F1/N (mouse)

Structure (SMILES)	stability in feed formulations stored at refrigerated temperature [2]	group mean daily body weight gain ([3]; 338 ppm via feed) [g]	average daily feed consumption ([3]; 338 ppm) [g/kg bw/d]	group mean daily body weight gain ([3]; 1125 ppm via feed) [g]	average daily feed consumption ([3]; 1125 ppm) [g/kg bw/d]	survival [3]	Total plasma elimination half-lives, range over exposure concentrations [5] [h]	half-life ([5]; po) [h]	half-life ([6]; Hsd:Sprague Dawley SD, rat) [h]	group mean daily body weight gain ([7]; 338 ppm via feed) [g]	average daily feed consumption ([7]; 338 ppm) [g/kg bw/d]	group mean daily body weight gain ([7]; 1125 ppm via feed) [g]	average daily feed consumption ([7]; 1125 ppm) [g/kg bw/d]	survival [7]	also measured
Oc1ccc(C(c2ccc(O)cc2)(C(F)(F)F)C(F)(F)F)cc1 [BPAF, 2,2-bis(4-hydroxyphenyl)perfluoropropane]	confirmed	3.38 ± 3.37	69.2 ± 5.8	2.12 ± 3.68	61.0 ± 11.7	All animals survived until the end of the study	3.49 to 4.18	6.66	7.1	0.3 ± 0.5	207 ± 68	0.1 ± 0.6	211 ± 68	All animals survived until the end of the study	Gavage AUC/D ([1]; single gavage 34 mg/kg, 2019): 11.7 (h*ng/mL)/(mg/kg); Gavage Cmax/D ([1]; single gavage 34 mg/kg, 2019): 1.79 (ng/mL)/(mg/kg); Gavage AUC/D ([1]; single gavage 110 mg/kg, 2019): 11.2 (h*ng/mL)/(mg/kg); Gavage Cmax/D ([1]; single gavage 110 mg/kg, 2019): 1.29 (ng/mL)/(mg/kg); Gavage AUC/D ([1]; single gavage 340 mg/kg, 2019): 14.2 (h*ng/mL)/(mg/kg); Gavage Cmax/D ([1]; single gavage 340 mg/kg, 2019): 1.62 (ng/mL)/(mg/kg); group mean daily body weight gain ([3]; 3750 ppm via feed): −0.4 ± 2.3; average daily feed consumption ([3]; 3750 ppm): 51.5 ± 20.5 g/kg bw/d; Ratio (Gavage/Feed) AUC [4, 8]: 2.3; Ratio (Gavage/Feed) Cmax [4, 8]: 3.9; Ratio (Gavage/Feed) AUC [4, 9]: 1.6; Ratio (Gavage/Feed) Cmax [4, 9]: 2.2; Ratio (Gavage/Feed) AUC [4, 10]: 3.7; Ratio (Gavage/Feed) Cmax [4, 10]: 4.9; Total plasma elimination half-lives, fold longer in rats compared to mice [6, 11]: 2-3 fold; Total Elimination half-life ([6]; Hsd:Sprague Dawley SD, rat): 13.3 h; group mean daily body weight gain ([7]; 3750 ppm via feed): 0.1 ± 0.7 g; feed consumption, fold higher than pre-study control food consumption ([7]; 3750 ppm, probably due to high spillage rate): 1.7 fold
O=S(=O)(c1ccc(O)cc1)c1ccc(O)cc1 [BPS, 4,4’-sulfonyldiphenol]	confirmed	3.7 ± 4.4	68 ± 2.5	3.7 ± 2.7	68 ± 3.5	All animals survived until the end of the study	6.11 to 7.89	6.11	4.82	0.1 ± 0.4	389 ± 85	0.1 ± 0.3	381 ± 61	All animals survived until the end of the study	Gavage Cmax/D ([1]; single gavage 34 mg/kg, 2020): 9.2 (ng/mL)/(mg/kg); Gavage Cmax/D ([1]; single gavage 340 mg/kg, 2020): 9.5 (ng/mL)/(mg/kg); group mean daily body weight gain ([3]; 3375 ppm via feed): 2.6 ± 5.9 g; average daily feed consumption ([3]; 3375 ppm): 62 ± 5.1 g/kg bw/d; Free Elimination half-life ([5]; po): 6.82 h; Free and total Cmax, difference between rats and mice [6, 11]: ≤ 2 fold; Free and total plasma elimination half-lives, difference between rats and mice [6, 11]: ≤ 2 fold; group mean daily body weight gain ([7]; 3375 ppm via feed): 0.1 ± 0.3 g; average daily feed consumption ([7]; 3375 ppm): 348 ± 131 g/kg bw/d

Source: publication PMC7931638 (Xenobiotica; the fate of foreign compounds in biological …, 2020)
